A short description of data set [1]: Serum stability, human serum. The format is in vitro ADME. In outline: (§1)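 Formulated radiotracer (12.5–25 μl, 2–6 MBq) was added to 0.5 ml of either human or mouse serum and incubated at 37 °C in a sealed tube. At each time point an aliquot was withdrawn and serum proteins were precipitated. The supernatant was analysed by HPLC for intact radiotracer.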
A short description of data set [2]: Serum stability, mouse serum. The format is in vitro ADME. The essentials: as §1
The test system of another data set is BxPC-3 [αvβ6(+)] cells. Kind of data set: Cell binding and internalization, BxPC-3 cells. Particulars: 60 min; n = 4; mean ± SD. Type of data set: cell-based. The essentials:
(§2)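 Tubes were pretreated with non-fat milk (0.5 % w/v in PBS). DX3puro cells were kept in DMEM with puromycin (2 μg/ml); BxPC-3 cells were kept in RPMI. Both media had 10 % heat-inactivated FBS and 1 % PSG, at 37 °C and 5 % CO2. Integrin expression was checked by flow cytometry beforehand. Radiotracer binding and internalization ran 60 min (n = 4) and are reported as fraction of total radioactivity.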

The next data set deals with DX3puro [αvβ6(−)] cells. Kind of data set: Cell binding and internalization, DX3puro cells. The format is cell-based. Particulars: 60 min; n = 4. The essentials: as §2
Data set [3] in a line: PET imaging, radioactivity remaining in the body. The format is in vivo, mouse. To be noted: 4 h p.i., i.v., PET imaging studies, tumor-bearing mice, n = 4; mean ± SD. In outline:
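Mice bearing xenografts (paired DX3puroβ6/DX3puro or BxPC-3) received 5–7 MBq radiotracer i.v. via tail vein, with mass held at 0.175 nmol (7 nmol/kg for a 25-g mouse). Two mice per scan lay prone under 1.5–2.0 % isoflurane (n = 4/radiotracer). Static PET scans: 15 min at 1, 2, 4 h and 30 min at 6 h p.i., plus CT. Body-retained radioactivity was decay corrected.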

Data set [4] can be described thus: Biodistribution in mice bearing paired DX3puroβ6/DX3puro xenograft tumors. The format is in vivo. Particulars: female, athymic nude, mouse, iv, 0.175 nmol per injection, total radioactivity; for tissue uptake at 1 h: 1 h p.i. The essentials:
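Female athymic nude mice carried 3 × 10^6 DX3puro and 3 × 10^6 DX3puroβ6 cells s.c. in DMEM on opposite flanks; studies began at ~0.5 cm tumor diameter. Radiotracer at 1.5–3.3 MBq/animal was given i.v. via tail vein under isoflurane, with mass held at 0.175 nmol by adding nonradioactive peptide. Tissues were taken at 1, 2, 4 or 2, 4, 6 h p.i. (n = 3–4), rinsed and γ-counted; results are decay-corrected % ID/g.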

The fraction remaining is the share of the starting amount still present when the sample was taken. What is called tissue uptake is the percentage of the injected dose found per gram of tissue.

For `CC(C)C[C@H](NC(=O)[C@H](CC(=O)O)NC(=O)CNC(=O)[C@H](CCCNC(=N)N)NC(=O)[C@H](CC(C)C)NC(=O)[C@H](CC(N)=O)NC(=O)[C@@H]1CCCN1C(=O)[C@@H](NC(=O)[C@H](C)NC(=O)[C@H](CC(N)=O)NC(=O)CCOCCOCCOCCOCCOCCOCCOCCOCCOCCOCCOCCOCCOCCOCCOCCOCCOCCOCCOCCOCCOCCOCCOCCOCCOCCOCCOCCOCCNC(=O)CN1CCN(CC(=O)O)CCN(CC(=O)O)CC1)C(C)C)C(=O)N[C@@H](CCC(N)=O)C(=O)N[C@H](C(=O)N[C@@H](CC(C)C)C(=O)N[C@@H](C)C(=O)N[C@@H](CCC(N)=O)C(=O)N[C@@H](CCCNC(=N)N)C(=O)N[C@H](C(=O)N[C@@H](C)C(=O)N[C@@H](CCCNC(=N)N)C(=O)N[C@H](C(=O)NCCOCCOCCOCCOCCOCCOCCOCCOCCOCCOCCOCCOCCOCCOCCOCCOCCOCCOCCOCCOCCOCCOCCOCCOCCOCCOCCOCCOCCC(N)=O)[C@@H](C)O)C(C)C)C(C)C` [[^18F]AlF 1, [^18F]AlF NOTA-αvβ6-BP], in data set [1], the fraction remaining at 2 h is at least 97%. The share remaining at 2 h in data set [2] was found to be 67%. In the data set on BxPC-3 [αvβ6(+)] cells, the “binding to BxPC-3 cells (of total radioactivity)” value is 45.1 ± 0.7% and the “internalization into BxPC-3 cells (of total radioactivity)” value is given as 31.5 ± 1.3%. Moreover, in the data set with DX3puro [αvβ6(−)] cells, the “binding to DX3puro cells (of total radioactivity)” value is given as at most 1.2% and the “internalization into DX3puro cells (of total radioactivity)” value was at most 0.5%. Besides, the “injected radioactivity remaining in the body (decay corrected)” value in data set [3] was found to be 21.7 ± 3.4%. Also, the tissue uptake in data set [4] (DX3puro tumor, uptake in DX3puro tumor, all time points (1, 2, 4 h p.i.)) was at most 0.3 %ID/g. Also, the tissue uptake at 1 h in data set [4] (DX3puroβ6 tumor, uptake in DX3puroβ6 tumor, n = 3–4, mean ± SD) is 2.2 ± 0.5 %ID/g. The tissue uptake at 4 h in data set [4] (DX3puroβ6 tumor, uptake in DX3puroβ6 tumor, 4 h p.i., n = 3–4, mean ± SD) was 3 ± 0.7 %ID/g. Further, in data set [4] (blood, blood radioactivity, DX3puroβ6/DX3puro model), the tissue uptake at 1 h was at most 0.1 %ID/g.

Values taken from paper PMC7647958 (Molecular imaging and biology, 2020).
